PREPL inhibitor: PREPL enzyme inhibitors, primary screen, biochemical, fluorescence polarization | Prolyl endopeptidase-like (Homo sapiens), Q4J6C6 | recombinant PREPL, fluorescence polarization activity-based probe | inhibition, % at 5.96 µM | 320,000 tested, 0.68% active; in the data active = inhibition above about 43%
SUMO HTRF inh: inhibitors of in vitro SUMOylation cascade, primary screen, biochemical, HTRF, uHTS; HTRF SUMOylation assay, SAE1/SAE2 + UBC9; 290,000 tested, 0.36% active; SUMO-conjugating enzyme UBC9 (Homo sapiens), P63279; inhibition, % at 35 µM; in the data active = inhibition above about 50%, passing the limit was not always enough; inconclusive = no clear call, values can overlap the other calls
Target sequence (P63279 whole entry, looked up): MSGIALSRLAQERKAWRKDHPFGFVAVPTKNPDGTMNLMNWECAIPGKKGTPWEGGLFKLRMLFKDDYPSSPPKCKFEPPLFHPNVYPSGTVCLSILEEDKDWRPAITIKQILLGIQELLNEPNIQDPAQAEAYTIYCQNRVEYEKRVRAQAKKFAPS
UBC13 polyUb: UBC13 polyubiquitin chain formation inhibitors, primary screen, biochemical, TR-FRET, uHTS; Ubiquitin-conjugating enzyme E2 N (Homo sapiens), P61088; inhibition, % at 20 µM; 330,000 tested, 0.47% active; in the data active = inhibition above about 45%, passing the limit was not always enough; inconclusive = no clear call, values can overlap the other calls
Target sequence (P61088 whole entry, looked up): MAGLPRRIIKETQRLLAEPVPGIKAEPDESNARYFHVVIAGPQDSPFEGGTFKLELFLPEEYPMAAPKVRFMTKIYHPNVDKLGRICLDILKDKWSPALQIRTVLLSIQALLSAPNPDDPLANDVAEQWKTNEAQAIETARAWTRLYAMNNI
Rin1-Abl PPI inh: inhibitors of Rin1-Abl protein binding, primary screen, biochemical, TR-FRET; Tyrosine-protein kinase ABL1 (Homo sapiens) + Ras and Rab interactor 1 (Homo sapiens), …; inhibition, % at 7.35 µM; 360,000 tested, 0.4% active; AID 588664, 2011; in the data active = inhibition above about 5%, passing the limit was not always enough
RBBP9 inh: human RBBP9 inhibitors, primary screen, biochemical, fluorescence polarization, FP-Rh probe, HTS. Serine hydrolase RBBP9 (Homo sapiens), O75884. 220,000 tested, 0.2% active. AID 1515, 2009. recombinant RBBP9. inhibition, % at 7.94 µM;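 active = inhibition above the campaign mean of all tested compounds plus 3 SD, cut at about 14% in these data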
Target sequence (O75884 whole entry, looked up): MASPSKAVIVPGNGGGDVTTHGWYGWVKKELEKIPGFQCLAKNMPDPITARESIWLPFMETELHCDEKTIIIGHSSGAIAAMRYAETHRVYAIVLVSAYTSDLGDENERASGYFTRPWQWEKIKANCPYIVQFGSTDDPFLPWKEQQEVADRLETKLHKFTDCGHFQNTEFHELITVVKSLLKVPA
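Measured by – fluorescence polarization · Test system – RBBP9 protein · Input – 2.5 µM RBBP9 dispensing solution, before mixing · Measure – percent inhibition from mP, scaled between DMSO and no-protein wells · Benchmarks – DMSO-treated enzyme wells and wells lacking RBBP9 · Times – preincubation 30 min plus labeling 45 min at 25 °C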
ALR inh: inhibitors of human ALR sulfhydryl oxidase, primary screen, biochemical, H2O2 detection, HRP-luminol luminescence, single point; FAD-linked sulfhydryl oxidase ALR (Homo sapiens), P55789; purified ALR, DTT oxidation; inhibition, % (concentration not given with the values); 290,000 tested, 3.8% active;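 active = mean replicate inhibition above about 79%, with every replicate also reaching it, limit read from the data; inconclusive = only one of the two criteria met; inactive = mean below limit and not every replicate reaching it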
Target sequence (P55789 whole entry, looked up): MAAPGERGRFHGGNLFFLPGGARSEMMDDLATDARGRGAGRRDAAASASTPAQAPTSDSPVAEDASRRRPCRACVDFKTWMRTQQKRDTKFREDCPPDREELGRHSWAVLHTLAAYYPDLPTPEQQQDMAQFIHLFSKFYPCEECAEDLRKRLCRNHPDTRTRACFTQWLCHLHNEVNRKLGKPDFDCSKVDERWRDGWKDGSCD
Large screens that a line does not name were inactive. This is a sample that favours compounds with a hit; in the whole collection about 4.3% have one here.

N#C/C(=C\c1ccc(N2CCOCC2)o1)C(=O)NCC1CCCO1 (stereo unspecified)	ALR inh 86.3
COc1ccc2c(c1)Cc1sc(NC(C)=O)nc1-2	none
COc1cccc(-c2c(C(=O)N/N=C/c3sccc3C)nnn2-c2nonc2N)c1	none (no result: RBBP9 inh)
COc1ccc(-c2nc(CSCC(=O)NC3CC3)c(C)o2)cc1OC	ALR inh 99.0 (no result: RBBP9 inh)
CC(C)(C)c1cc(NS(=O)(=O)c2cccs2)no1	none (no result: RBBP9 inh)
CC1=C(C)CC(C(=O)NCc2cccc(Cl)c2)C(C(=O)O)C1 (stereo unspecified)	none (no result: RBBP9 inh)
Cc1cc(-c2n[nH]c(=S)n2/N=C/c2ccccc2[N+](=O)[O-])n[nH]1	ALR inh 95
COc1cc(NC(=O)Nc2cccc(C(C)=O)c2)cc(OC)c1OC	ALR inh 98
Cc1cc(Nc2cccc(F)c2)nc(NCc2ccccc2)n1	none
O=C(Nc1ccc(N2CCN(c3ncccc3C(F)(F)F)CC2)nc1)c1cccs1	none
Cc1ccc(CNS(=O)(=O)c2ccc(C)s2)cc1	none (no result: SUMO HTRF inh, RBBP9 inh)
Cc1c(CC(=O)N2CCN(C(=O)C3COc4ccccc4O3)CC2)c(=O)oc2c(C)c(O)ccc12 (stereo unspecified)	SUMO HTRF inh 50 (no result: RBBP9 inh)
Cc1ccccc1-c1nnc(SCC(=O)Nc2ccc3c(c2)OCCO3)n1N	ALR inh 98
CCNc1sc(C(=O)OCC)c(N)c1C#N	none
Cc1ccc(CNC(=O)CCc2nnc(Cc3ccc(-c4ccccc4)cc3)o2)o1	ALR inh 97
COc1ccc(Cl)cc1NCCC(O)c1ccc(F)cc1 (stereo unspecified)	ALR inh 99 (no result: RBBP9 inh)
CN1CCN(C=NC2=NN(c3cccc(C(F)(F)F)c3)CC2)CC1	ALR inh 99
CCN(CCCNC(=O)C1CCC(=O)N1C(C)C)c1cccc(C)c1 (stereo unspecified)	ALR inh 99
COc1cccc(N2CCN(C(=O)c3ccc(CS(=O)c4ccc(C)cc4)o3)CC2)c1 (stereo unspecified)	none (no result: RBBP9 inh)
O=C(Cc1ccccc1F)NNC(=O)c1cccs1	none (no result: SUMO HTRF inh, RBBP9 inh)
O=C(C=Cc1cccc(O)c1)c1ccccc1O	none (no result: PREPL inhibitor, SUMO HTRF inh, UBC13 polyUb, RBBP9 inh, ALR inh)
Cc1ccc(NCc2nnc(SCC(=O)N3CCCCC3)n2CC2CCCO2)c(C)c1 (stereo unspecified)	ALR inh 92 (no result: SUMO HTRF inh)
COc1ccc(CNC(=O)Nc2cccs2)cc1OC	none
CCOC(=O)N1CCN(C(=O)CN(c2ccc(OCC)cc2)S(C)(=O)=O)CC1	none
COc1ccc(-c2nc(S(=O)(=O)c3ccccc3)c(N3CCN(C)CC3)o2)cc1	none (no result: PREPL inhibitor, SUMO HTRF inh, UBC13 polyUb, RBBP9 inh, ALR inh)
CCOC(=O)C(=O)NNc1cccc(C)c1C	ALR inh 98.4
CN(C)c1ccc(C(=O)N2CCCC2)cc1	ALR inh 98
Oc1c(Cl)cc(Cl)cc1Sc1cc(Cl)cc(Cl)c1O	PREPL inhibitor 48, SUMO HTRF inh 92 (no result: Rin1-Abl PPI inh)
O=C(NN=Cc1ccc2c(c1)CCC2)c1cccc([N+](=O)[O-])c1	none (no result: PREPL inhibitor, SUMO HTRF inh, UBC13 polyUb, RBBP9 inh, ALR inh)
CCOc1ccccc1CN1CCN(CC2=Cc3cc(OC)ccc3OC2)CC1CCO (stereo unspecified)	none
CC1CN(c2ccccc2)NC1=O (stereo unspecified)	ALR inh 99
CCCCN(CCCC)c1ccc(C(=O)c2ccccc2C(=O)O)c(O)c1	ALR inh 90
CCN1CCN(C(=O)CS(=O)(=O)Cc2nc(-c3cccc(OC)c3)oc2C)CC1	ALR inh 98.8 (no result: RBBP9 inh)
Brc1cc2c(cc1Br)OCCOCCOCCO2	none
CCOC(=O)CNC(=O)c1ccc(SCC)cc1	none
C=CCc1cc(C(=O)N2CCCCC2)ccc1O	none
COc1cccc(CNS(=O)(=O)c2ccc3c(c2)oc(=O)n3C)c1	none (no result: RBBP9 inh)
Cc1cc2nc(/N=C(\N)NC(=O)N3c4ccccc4Sc4ccccc43)nc(C)c2cc1C	ALR inh 92.4 (no result: UBC13 polyUb)
O=C(Cn1cc2c(n1)CCCCC2)NCc1ccccc1	none (no result: RBBP9 inh, ALR inh)
CCOc1ccc(CCNC(=O)Cn2nc(C)n3cccc3c2=O)cc1OCC	none (no result: RBBP9 inh)
Cc1ccc(C2C3CSCC=C3C(C#N)=C(N)C2(C#N)C#N)cc1 (stereo unspecified)	ALR inh 93.4
N#Cc1ccsc1NC(=O)CSc1ncnc2ccccc12	ALR inh 98.3
C[C@@H]1CN([C@H](C)CO)C(=O)c2c(c3ccccc3n2C)-c2ccccc2CO[C@H]1CN(C)S(=O)(=O)c1cn(C)cn1	none (no result: PREPL inhibitor, SUMO HTRF inh, UBC13 polyUb, RBBP9 inh, ALR inh)
COC(=O)c1ccc(COc2ccc(C=O)cc2)o1	none (no result: RBBP9 inh)
O=C(Nc1cccc(C(F)(F)F)c1)C1Cc2c(-c3ccccc3)ccnc2O1 (stereo unspecified)	none (no result: PREPL inhibitor, SUMO HTRF inh, UBC13 polyUb, RBBP9 inh, ALR inh)
COc1ccc(C2CC23N=C(c2ccccc2)OC3=O)cc1 (stereo unspecified)	ALR inh 97 (no result: UBC13 polyUb)
Nc1ccc2nc(-c3ccccc3)sc2c1	SUMO HTRF inh 57
Oc1ccc(N2CCN(c3nnnn3-c3ccccc3)CC2)cc1	ALR inh 99
Cc1ccc(N2C(=O)SC(N(CC(=O)O)c3cccc(C)c3)C2=O)cc1 (stereo unspecified)	ALR inh 99
CC(C)c1ccc(NC(=O)CSc2nc(=O)n(CCCN3CCOCC3)c3c2CCCC3)cc1	ALR inh 99 (no result: SUMO HTRF inh, RBBP9 inh)
CN(c1ccc(C(=O)N2CCCCC2)cc1)S(C)(=O)=O	none
COc1ccccc1CNc1ncc(-c2ccc(F)cc2)n1C	ALR inh 98 (no result: RBBP9 inh)
Brc1csc(C=Nc2ccc3c(c2)OCCOCCOCCOCCO3)c1	ALR inh 100
CCOc1cc2nc(-c3ccc(OC)c(OC)c3)nc(NCCCN3CCOCC3)c2cc1OC	none
Cc1c(Cl)c(C(=O)NNC(=S)Nc2ccc(F)cc2)nn1C	ALR inh 81
CC(NNC(=S)N1CCCCCC1)c1ccc2ccccc2n1 (stereo unspecified)	none (no result: PREPL inhibitor, SUMO HTRF inh, UBC13 polyUb, RBBP9 inh, ALR inh)
CC1(C)CC(=O)C=C(OC(=O)c2ccc(Cl)cc2)C1	ALR inh 98
COc1nc(Cl)cn(-c2ccc(C)cc2)c1=O	none
CCN(CC(=O)Nc1ccccc1C(F)(F)F)C(=O)c1ccccc1Cc1ccccc1	none (no result: SUMO HTRF inh, RBBP9 inh)
CN(C)CCn1c2c(c(SCC(=O)Nc3ccccc3)nc1=O)CCCC2	none (no result: SUMO HTRF inh, RBBP9 inh)
N#Cc1c(/N=C/c2ccc(-c3ccc(C(=O)O)c(Cl)c3)o2)sc2c1CCCC2	ALR inh 99 (no result: SUMO HTRF inh, RBBP9 inh)
CC1(C(=O)NCc2ccc3c(c2)OCO3)CCN1Cc1csc2ccccc12 (stereo unspecified)	none (no result: PREPL inhibitor, SUMO HTRF inh, UBC13 polyUb, RBBP9 inh, ALR inh)
O=C(NCc1cccs1)c1nc2c(nnn2Cc2ccccc2Cl)c(=O)[nH]1	ALR inh 95 (no result: UBC13 polyUb)

Screening results deposited in PubChem BioAssay by several laboratories.
